Measured values: ChEMBL document CHEMBL4190262, “Tuning of β-glucosidase and α-galactosidase inhibition by generation and in situ screening of a library of pyrrolidine-triazole hybrid molecules” (Eur J Med Chem, 2017)
Each block holds one molecule with its values, some of them ahead of it. Active and inactive are the calls of the source. No cut-off for these calls is given here.

Legend:
[1] = test system: Prunus dulcis; test: Inhibition of almond beta-glucosidase at 10 uM using p-nitrophenyl glycopyranoside preincubated for 5 mins followed by substrate addition measured after 20 mins by visible absorption spectroscopic method relative to control
Summary of the method: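 Crude click-reaction products screened in situ. Azide (final 15 mM) was reacted with each alkyne using sodium ascorbate/CuSO4 in tBuOH–H2O for 24 h at rt, then diluted with water. Tested at 10 μM per well, assuming quantitative conversion, against almond β-glucosidase at pH 5, 37 °C. p-Nitrophenyl glycoside read-out at 405 nm.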

[2] = target: Beta-galactosidase (Escherichia coli) (UniProt Q8VNN2); test: Inhibition of Escherichia coli beta-galactosidase at 1 mM using p-nitrophenyl glycopyranoside preincubated for 5 mins followed by substrate addition measured after 20 mins by visible absorption spectroscopic method relative to control
Summary of the method: (§1)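 Test compound at 1 mM in well. Mix: 0.01–0.5 units/mL enzyme plus 10 mM p-nitrophenyl glycopyranoside (aqueous solution), buffered to the enzyme's optimal pH. Enzyme and inhibitor preincubated 5 min at rt. Substrate then added and incubated 20 min at 37 °C. Stopped with sodium borate (pH 9.8). p-Nitrophenolate read at 405 nm. Duplicates averaged.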

[3] = organism: Bos taurus; test: Inhibition of bovine kidney alpha-L-fucosidase at 1 mM using p-nitrophenyl glycopyranoside preincubated for 5 mins followed by substrate addition measured after 20 mins by visible absorption spectroscopic method relative to control; summary of the method: as §1
[4] = target: Alpha-galactosidase (Coffea arabica) (UniProt Q42656); test: Inhibition of coffee beans alpha-galactosidase at 1 mM using p-nitrophenyl glycopyranoside preincubated for 5 mins followed by substrate addition measured after 20 mins by visible absorption spectroscopic method relative to control; summary of the method: as §1
[5] = target: T1, Beta-galactosidase (Aspergillus oryzae) (UniProt B7VU80); test: Inhibition of Aspergillus oryzae beta-galactosidase at 1 mM using p-nitrophenyl glycopyranoside preincubated for 5 mins followed by substrate addition measured after 20 mins by visible absorption spectroscopic method relative to control; summary of the method: as §1
T1 sequence (whole entry): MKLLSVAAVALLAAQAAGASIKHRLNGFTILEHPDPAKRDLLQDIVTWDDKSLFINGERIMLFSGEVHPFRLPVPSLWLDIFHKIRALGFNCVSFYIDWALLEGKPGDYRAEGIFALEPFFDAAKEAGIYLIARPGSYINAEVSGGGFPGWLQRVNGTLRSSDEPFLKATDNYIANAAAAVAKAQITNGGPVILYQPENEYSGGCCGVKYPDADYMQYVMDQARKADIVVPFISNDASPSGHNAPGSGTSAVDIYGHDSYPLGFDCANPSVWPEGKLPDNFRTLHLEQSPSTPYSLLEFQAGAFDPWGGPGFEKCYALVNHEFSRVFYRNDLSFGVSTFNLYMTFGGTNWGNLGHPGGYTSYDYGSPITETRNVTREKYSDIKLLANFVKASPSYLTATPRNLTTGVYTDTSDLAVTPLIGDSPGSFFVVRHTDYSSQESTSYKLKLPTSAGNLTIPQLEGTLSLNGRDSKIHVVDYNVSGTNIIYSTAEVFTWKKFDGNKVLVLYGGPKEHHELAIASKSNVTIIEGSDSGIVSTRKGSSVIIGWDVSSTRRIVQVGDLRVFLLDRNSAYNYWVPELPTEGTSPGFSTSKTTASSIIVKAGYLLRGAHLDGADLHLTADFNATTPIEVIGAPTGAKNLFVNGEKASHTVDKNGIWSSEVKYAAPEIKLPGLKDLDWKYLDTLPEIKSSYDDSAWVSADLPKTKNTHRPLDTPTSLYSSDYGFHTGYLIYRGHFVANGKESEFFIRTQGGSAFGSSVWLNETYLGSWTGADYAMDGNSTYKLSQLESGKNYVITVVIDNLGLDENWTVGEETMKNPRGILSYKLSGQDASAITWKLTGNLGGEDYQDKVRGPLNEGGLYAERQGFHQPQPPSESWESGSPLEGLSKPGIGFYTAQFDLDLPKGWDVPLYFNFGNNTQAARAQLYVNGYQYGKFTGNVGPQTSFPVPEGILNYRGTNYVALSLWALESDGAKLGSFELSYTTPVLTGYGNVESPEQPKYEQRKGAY

[6] = test system: Saccharomyces cerevisiae; test: Inhibition of yeast alpha glucosidase at 1 mM using p-nitrophenyl glycopyranoside preincubated for 5 mins followed by substrate addition measured after 20 mins by visible absorption spectroscopic method relative to control; summary of the method: as §1
[7] = test system: Oryza sativa; test: Inhibition of rice alpha-glucosidase at 1 mM using p-nitrophenyl glycopyranoside preincubated for 5 mins followed by substrate addition measured after 20 mins by visible absorption spectroscopic method relative to control; summary of the method: as §1
[8] = test system: Aspergillus niger; test: Inhibition of Aspergillus niger amyloglucosidase at 1 mM using p-nitrophenyl glycopyranoside preincubated for 5 mins followed by substrate addition measured after 20 mins by visible absorption spectroscopic method relative to control; summary of the method: as §1
[9] = test system: Prunus dulcis; test: Inhibition of almond beta-glucosidase at 1 mM using p-nitrophenyl glycopyranoside preincubated for 5 mins followed by substrate addition measured after 20 mins by visible absorption spectroscopic method relative to control; summary of the method: as §1
[10] = target: T2, Alpha-mannosidase (Canavalia ensiformis) (UniProt C0HJB3); test: Inhibition of jack bean alpha-mannosidase at 1 mM using p-nitrophenyl glycopyranoside preincubated for 5 mins followed by substrate addition measured after 20 mins by visible absorption spectroscopic method relative to control; summary of the method: as §1
T2 sequence (whole entry): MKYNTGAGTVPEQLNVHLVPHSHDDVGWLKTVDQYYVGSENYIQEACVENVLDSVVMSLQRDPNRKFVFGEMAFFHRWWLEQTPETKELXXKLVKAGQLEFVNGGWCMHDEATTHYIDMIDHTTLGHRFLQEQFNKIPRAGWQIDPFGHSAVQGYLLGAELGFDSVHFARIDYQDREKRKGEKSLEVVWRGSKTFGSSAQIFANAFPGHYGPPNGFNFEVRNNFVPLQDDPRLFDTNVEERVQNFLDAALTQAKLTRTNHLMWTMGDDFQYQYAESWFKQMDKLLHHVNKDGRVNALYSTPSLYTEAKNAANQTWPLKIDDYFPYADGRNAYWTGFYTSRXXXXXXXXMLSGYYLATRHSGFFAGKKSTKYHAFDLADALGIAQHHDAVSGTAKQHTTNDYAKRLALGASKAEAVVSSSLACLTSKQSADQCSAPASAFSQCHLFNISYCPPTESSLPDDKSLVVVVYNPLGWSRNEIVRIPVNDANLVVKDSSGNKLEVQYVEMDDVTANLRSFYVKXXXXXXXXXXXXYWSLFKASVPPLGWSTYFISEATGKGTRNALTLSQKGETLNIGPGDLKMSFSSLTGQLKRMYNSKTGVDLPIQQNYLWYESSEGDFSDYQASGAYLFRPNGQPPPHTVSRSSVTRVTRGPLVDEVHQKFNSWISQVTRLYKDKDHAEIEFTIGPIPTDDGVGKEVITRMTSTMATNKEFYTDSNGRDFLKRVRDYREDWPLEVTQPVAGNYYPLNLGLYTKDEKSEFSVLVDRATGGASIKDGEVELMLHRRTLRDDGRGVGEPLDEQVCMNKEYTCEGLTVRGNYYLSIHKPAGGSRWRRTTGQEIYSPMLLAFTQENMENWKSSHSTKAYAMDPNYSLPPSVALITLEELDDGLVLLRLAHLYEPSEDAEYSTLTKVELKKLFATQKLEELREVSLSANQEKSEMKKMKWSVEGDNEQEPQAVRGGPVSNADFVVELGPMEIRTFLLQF

[11] = test system: Cornu aspersum; test: Inhibition of snail beta-mannosidase at 1 mM using p-nitrophenyl glycopyranoside preincubated for 5 mins followed by substrate addition measured after 20 mins by visible absorption spectroscopic method relative to control; summary of the method: as §1
[12] = test system: Canavalia ensiformis; test: Inhibition of jack bean beta-N-acetylglucosaminidase at 1 mM using p-nitrophenyl glycopyranoside preincubated for 5 mins followed by substrate addition measured after 20 mins by visible absorption spectroscopic method relative to control; summary of the method: as §1

Sequence of Alpha-galactosidase (Coffea arabica) (Q42656 16-378 limits assumed): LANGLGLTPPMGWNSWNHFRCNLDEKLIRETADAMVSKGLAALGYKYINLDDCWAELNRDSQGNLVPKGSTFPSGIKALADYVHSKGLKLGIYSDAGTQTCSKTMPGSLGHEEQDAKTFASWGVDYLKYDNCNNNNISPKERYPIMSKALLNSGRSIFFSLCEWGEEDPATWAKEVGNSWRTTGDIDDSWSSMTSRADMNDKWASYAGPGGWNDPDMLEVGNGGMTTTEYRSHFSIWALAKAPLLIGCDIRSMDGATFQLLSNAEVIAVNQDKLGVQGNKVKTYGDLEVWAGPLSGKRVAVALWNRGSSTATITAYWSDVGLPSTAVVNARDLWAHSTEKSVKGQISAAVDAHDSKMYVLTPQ
Sequence of Beta-galactosidase (Escherichia coli) (Q8VNN2 whole entry, looked up): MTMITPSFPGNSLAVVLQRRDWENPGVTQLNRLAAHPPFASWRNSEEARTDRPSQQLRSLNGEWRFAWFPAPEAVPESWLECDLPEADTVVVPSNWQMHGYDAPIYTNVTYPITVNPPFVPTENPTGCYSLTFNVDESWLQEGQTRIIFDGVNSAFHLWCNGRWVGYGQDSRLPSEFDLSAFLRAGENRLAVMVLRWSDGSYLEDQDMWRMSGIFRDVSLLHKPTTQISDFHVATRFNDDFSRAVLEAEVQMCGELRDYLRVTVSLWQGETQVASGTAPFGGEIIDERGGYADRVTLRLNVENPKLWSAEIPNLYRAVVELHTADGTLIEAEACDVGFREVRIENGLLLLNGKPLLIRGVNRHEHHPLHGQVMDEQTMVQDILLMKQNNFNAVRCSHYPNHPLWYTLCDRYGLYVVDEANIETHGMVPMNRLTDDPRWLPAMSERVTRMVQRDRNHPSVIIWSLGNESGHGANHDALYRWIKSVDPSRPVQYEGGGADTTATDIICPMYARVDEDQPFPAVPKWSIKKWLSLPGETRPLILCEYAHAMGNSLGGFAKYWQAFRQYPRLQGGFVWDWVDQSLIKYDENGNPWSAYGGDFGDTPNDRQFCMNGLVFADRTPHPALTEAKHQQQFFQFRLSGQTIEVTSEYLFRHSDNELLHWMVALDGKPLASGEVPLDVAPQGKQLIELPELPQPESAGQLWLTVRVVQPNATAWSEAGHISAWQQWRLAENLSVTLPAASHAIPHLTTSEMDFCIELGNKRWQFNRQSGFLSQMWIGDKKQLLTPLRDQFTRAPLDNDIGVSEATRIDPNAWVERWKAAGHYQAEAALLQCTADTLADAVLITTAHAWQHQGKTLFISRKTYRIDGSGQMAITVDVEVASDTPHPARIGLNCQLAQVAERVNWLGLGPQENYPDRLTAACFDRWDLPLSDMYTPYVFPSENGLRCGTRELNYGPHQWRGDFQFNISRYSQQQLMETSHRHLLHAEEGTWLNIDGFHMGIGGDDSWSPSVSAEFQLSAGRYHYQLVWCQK

- inhibition [1]: inactive
Compound: COC(=O)c1cn(C[C@@H]2NC[C@@H](O)[C@H]2O)nn1

- inhibition [2]: inactive
- inhibition [3]: inactive
- inhibition [4]: 16%
- inhibition [5]: inactive
- inhibition [6]: inactive
- inhibition [7]: inactive
- inhibition [8]: 18%
- inhibition [9]: 74%
- inhibition [10]: inactive
- inhibition [11]: 45%
- inhibition [12]: inactive
Compound: O[C@@H]1[C@H](O)CN[C@H]1CNC(=S)Nc1ccccc1

- inhibition [1]: inactive
Compound: OCCOCCOCCOCCOCCOCCOCc1cn(C[C@@H]2NC[C@@H](O)[C@H]2O)nn1

Compound: [N-]=[N+]=NC[C@@H]1NC[C@@H](O)[C@H]1O
- inhibition [2]: inactive
- inhibition [3]: 33%
- inhibition [4]: 44%
- inhibition [5]: inactive
- inhibition [6]: inactive
- inhibition [7]: inactive
- inhibition [8]: inactive
- inhibition [9]: inactive
- inhibition [10]: 71%
- inhibition [11]: inactive
- inhibition [12]: inactive
- inhibition [1]: inactive

- inhibition [1]: inactive
Compound: Cc1ccc(S(=O)(=O)OCCOCCOCCOCCOCCOCCOCc2cn(C[C@@H]3NC[C@@H](O)[C@H]3O)nn2)cc1

- inhibition [1]: inactive
Compound: Cc1oc(CO)cc1C(=O)NCc1cn(C[C@@H]2NC[C@@H](O)[C@H]2O)nn1

- inhibition [1]: inactive
Compound: O=C(O)CCCc1cn(C[C@@H]2NC[C@@H](O)[C@H]2O)nn1

- inhibition [1]: inactive
Compound: OCCOCc1cn(C[C@@H]2NC[C@@H](O)[C@H]2O)nn1

- inhibition [1]: inactive
Compound: OCCCc1cn(C[C@@H]2NC[C@@H](O)[C@H]2O)nn1

- inhibition [1]: inactive
Compound: NCc1cn(C[C@@H]2NC[C@@H](O)[C@H]2O)nn1

- inhibition [1]: inactive
Compound: OCc1cn(C[C@@H]2NC[C@@H](O)[C@H]2O)nn1

- inhibition [2]: inactive
- inhibition [3]: inactive
- inhibition [4]: inactive
- inhibition [5]: inactive
- inhibition [6]: inactive
- inhibition [7]: inactive
- inhibition [8]: inactive
- inhibition [9]: 49%
- inhibition [10]: 60%
- inhibition [11]: inactive
- inhibition [12]: inactive
Compound: O[C@H]1[C@@H](O)CN[C@@H]1Cn1cc(-c2ccccc2)nn1

- inhibition [1]: inactive
Compound: O=C(NCc1cn(C[C@@H]2NC[C@@H](O)[C@H]2O)nn1)c1ccccc1

- inhibition [1]: inactive
Compound: CN(Cc1ccccc1)Cc1cn(C[C@@H]2NC[C@@H](O)[C@H]2O)nn1

- inhibition [1]: inactive
Compound: O[C@@H]1[C@H](O)CN[C@H]1Cn1cc(CC2CCCCC2)nn1

- inhibition [1]: inactive
Compound: O[C@@H]1[C@H](O)CN[C@H]1Cn1cc(COc2ccccc2)nn1

- inhibition [2]: inactive
- inhibition [3]: 71%
- inhibition [4]: inactive
- inhibition [5]: inactive
- inhibition [6]: inactive
- inhibition [7]: inactive
- inhibition [8]: inactive
- inhibition [9]: inactive
- inhibition [10]: inactive
- inhibition [11]: inactive
- inhibition [12]: inactive
Compound: O[C@@H]1[C@H](O)CN[C@H]1c1cn(Cc2ccccc2)nn1

- inhibition [1]: inactive
Compound: COc1ccc(-c2cn(C[C@@H]3NC[C@@H](O)[C@H]3O)nn2)cc1

- inhibition [2]: inactive
- inhibition [3]: 21%
- inhibition [4]: inactive
- inhibition [5]: inactive
- inhibition [6]: inactive
- inhibition [7]: inactive
- inhibition [8]: inactive
- inhibition [9]: inactive
- inhibition [10]: 30%
- inhibition [11]: inactive
- inhibition [12]: inactive
Compound: O[C@@H]1[C@@H](c2cn(Cc3ccccc3)nn2)NC[C@@H]1O

- inhibition [1]: inactive
Compound: COc1ccc2cc(-c3cn(C[C@@H]4NC[C@@H](O)[C@H]4O)nn3)ccc2c1

- inhibition [2]: inactive
- inhibition [3]: 15%
- inhibition [4]: inactive
- inhibition [5]: inactive
- inhibition [6]: inactive
- inhibition [7]: inactive
- inhibition [8]: inactive
- inhibition [9]: 79%
- inhibition [10]: 71%
- inhibition [11]: inactive
- inhibition [12]: 17%
Compound: O=C(NC[C@@H]1NC[C@@H](O)[C@H]1O)c1ccccc1

- inhibition [1]: inactive
Compound: OCc1ccc(-c2cn(C[C@@H]3NC[C@@H](O)[C@H]3O)nn2)cc1

- inhibition [1]: inactive
Compound: O[C@@H]1[C@H](O)CN[C@H]1Cn1cc(C2(O)CCCCC2)nn1
